Shown are actives, neighbours in structure and some others; about 4.2% of the full set was active somewhere.
Fh CTSL1 inh – Fasciola hepatica cathepsin L1 inhibitors, primary screen, counter-screen for PFM18AAP inhibitor project, biochemical, QFRET, fluorogenic peptide substrate | recombinant F. hepatica cathepsin L1, Z-Leu-Arg-MCA fluorescence | inhibition, % at 5.96 µM | 0.49% of 300,000 active;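 active = inhibition above the mean of all tested compounds plus 3 SD, set per screening campaign, cut at about 17% in these data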;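 also: 0% = plate median of test compound wells and 100% = 1 µM Z-Phe-Ala-diazomethylketone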
SENP1 inh – human SENP1 catalytic domain inhibitors, primary screen, biochemical, FRET, uHTS; Sentrin-specific protease 1 (Homo sapiens), Q9P0U3; AID 624204, 2012; 0.21% of 360,000 active; recombinant SENP1 catalytic domain, CyPet-SUMO1-YPet FRET cleavage; inhibition, % at 10 µM;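 active = inhibition at least 30% at 10 µM, raw YFP signal under a set limit, fluorescence ratio 0.5 to 1.5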;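 also: 0% = enzyme with DMSO and 100% = no enzyme wells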
Target sequence (Q9P0U3 419-644 limits assumed): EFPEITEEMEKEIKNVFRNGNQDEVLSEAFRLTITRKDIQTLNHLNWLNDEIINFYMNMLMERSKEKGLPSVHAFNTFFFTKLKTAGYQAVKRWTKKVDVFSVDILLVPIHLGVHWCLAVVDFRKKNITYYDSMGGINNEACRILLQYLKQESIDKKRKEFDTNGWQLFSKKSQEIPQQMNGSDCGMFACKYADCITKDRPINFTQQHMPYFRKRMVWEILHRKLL
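Assay system: hSENP1 catalytic domain, recombinant. Amount: SENP1 enzyme, 20 pM final. Schedule: 50 min reaction, RT, dark. Technique: FRET, CFP and YFP emission. Control set: no-enzyme wells low, DMSO-plus-enzyme wells high control.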
HDAC3 inhib – HDAC3 deacetylase inhibitors, primary screen, biochemical, fluorescence, cell-free homogeneous | Histone deacetylase 3 (Homo sapiens), O15379 | recombinant HDAC3, fluorogenic peptide/trypsin coupled | inhibition, % at 8.3 µM | 0.15% of 320,000 active; in the data active = inhibition above about 26%, passing the limit was not always enough
M18AAP inhibitor – PfM18AAP inhibitors, malaria aminopeptidase, primary screen, biochemical, QFRET, recombinant enzyme | M18 aspartyl aminopeptidase (Plasmodium falciparum 3D7) | H-Glu-NHMec fluorogenic cleavage | inhibition, % at 7.35 µM | 1.2% of 290,000 active;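 active = inhibition above the campaign mean inhibition over all tested compounds plus 3 SD, cut at about 28% in these data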;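 also: 0% = plate median of test compound wells and 100% = 2 mM ZnCl2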
AHR act – AHR activators, primary screen, cell-based, luminescence, luciferase reporter, human; 2.5% of 320,000 active; AID 2796, 2010; activation, % at 5 µM; AHR-responsive luciferase reporter cells; Aryl hydrocarbon receptor (Homo sapiens), P35869; in the data active = activation above about 47%;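 also: 0% = vehicle wells and 100% = reference agonist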
FXN GAA850 act – FXN promoter activators, primary screen, cell-based, luciferase luminescence, HEK293 lucGAA850; AID 540364, 2011; activation, % at 6 µM; 0.56% of 360,000 active; HEK293 lucGAA850 FXN promoter luciferase reporter, 24 h; percent of 10 µM SAHA response;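 active = activation above the average of all compounds screened plus 3 SD, cutoff fixed separately per campaign, cut at about 7.5% in these data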;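 also: 0% = DMSO wells and 100% = 10 µM SAHA wells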
Starred values were filed as active, the others as inactive; x = no result shown.

SMILES	Fh CTSL1 inh	SENP1 inh	HDAC3 inhib	M18AAP inhibitor	AHR act	FXN GAA850 act
Cc1cccc(C)c1NC(=O)COC(=O)CN1C(=O)C2CCCCC2C1=O (centres undefined)	x	1	x	x	-1	2
COc1cc(OC)cc(C(=O)OCCCOC(=O)c2cc(OC)cc(OC)c2)c1	1	1	-4	0	-7	1
COc1ccc(CN2C[C@@H](CO)O[C@@H](n3cnc4c(NCCO)ncnc43)C2)cc1	x	3	x	x	x	2
Cc1ccc(NC(=O)c2ccc(F)cc2F)cc1NS(C)(=O)=O	-4	2	-11	-15	61*	3
COCc1cccc(C2=CC(=O)C[C@H](c3ccc(F)cc3)C2)c1	x	2	2	x	1	2
COc1ccc(CC(=O)NC(=S)NNC(=O)COc2c(C)cccc2C)cc1	-5	2	2	47*	1	0
O=C(CSc1nnc(N2CCCC2)n1-c1ccccc1Cl)N1CCN(c2ccccn2)CC1	x	0	x	x	1	0
CC(C)(C)N1C(=O)Cc2c1nc(N)c1c(N)nc(N3CCCCC3CO)c(C#N)c21 (centres undefined)	105*	-55	-15	14	4	3
O=C(Nc1ccc(OC(F)(F)F)cc1)c1cnc2n(c1=O)CCS2	3	2	2	x	67*	0
COc1cccc(-c2nc(-c3ccccc3)c3ccc(Cl)cc3n2)c1	x	1	x	x	x	x
Cc1ccc(C(=O)N/N=C\c2cc3c(cc2Br)OCO3)s1	3	3	-3	-5	47*	5
CC(C)CN1C(=O)c2ccc(NC(=O)C3CC3)cc2C1=O	-3	-4	-1	0	-2	-1
COc1cc2ncnc(NCc3ccc4c(c3)OCO4)c2cc1OC	-1	1	12	-4	63*	2
COc1ccc(OC)c2sc(NC(=O)c3ccc(S(=O)(=O)N(C)C)cc3)nc12	-3	5	4	0	69*	0
Cc1ccc(N2C(=O)[C@@H]3[C@H](C2=O)C2CCCN2[C@@H]3C(=O)c2ccccc2)cc1 (some centres undefined)	3	77	-2	5	12	8
c1ccc2c(c1)NC(c1ccncc1)n1c-2nc2ccccc21 (centres undefined)	1	0	-22	1	70*	2
Cc1ccc(NC(=O)CSCC(=O)NCCc2ccccn2)c(C)c1	2	2	1	-2	4	0
Cc1ccc(C)c2c1N(Cc1ccccc1)C(=O)C21OCCO1	-2	2	-29	0	0	1
Cc1ccc(NC(=O)c2sccc2SCc2cccc(C(F)(F)F)c2)cc1	-2	-1	-6	2	4	2
CC1(C)C(c2ccccc2)=NC(c2ccc(Br)cc2)N1O (centres undefined)	-2	2	11	-1	17	1
CCOCC(=O)Nc1c(C(=O)Nc2ccc(OC)cc2OC)oc2ccccc12	5	-5	-2	-5	67*	3
Fc1c(F)c(F)c(/C=N/NC(=S)Nc2cccnc2)c(F)c1F	-2	0	1	18	71*	2
COc1cc(CN(CC2CCCO2)C(=O)c2cccs2)cc(OC)c1OC (centres undefined)	18*	2	x	-3	-1	-2
O=C(CSc1nnc(-c2ccccc2)o1)Nc1ccccc1F	1	1	1	3	9	-5
Cn1ncc(Br)c1C(=O)Nc1cccc(C(F)(F)F)c1	8	2	1	-7	71*	3
O=[N+]([O-])c1cccc(-c2n[nH]c(=S)n2Cc2ccccc2)c1	0	2	0	29*	-2	2
CN(C)c1ccc(NC(=O)CCN2CCN(c3ccccn3)CC2)cc1	-1	1	0	-10	1	1
CN(C)S(=O)(=O)Oc1cc(Cl)ccc1C(=O)Nc1ccc(F)cc1F	1	2	3	3	74*	-1
Cc1[nH]c2ccccc2c1/C=N/NC(=O)c1cccs1	2	28	3	3	74*	4
